pIC50: −log10 of the molar value. Activity calls are given as the source filed them. The calls are words filed in the database; no cut-off is given here.

inhibition, IC50 and Activity data for three compounds are collected here from ChEMBL document CHEMBL1765057, “Pyrazolo[4,3-d]pyrimidine bioisostere of roscovitine: evaluation of a novel selective inhibitor of cyclin-dependent kinases with antiproliferative activity” (J Med Chem, 2011).

In experiment [1] the test system is U2OS. The experiment can be described thus: Reduction of homologous recombination in human DR-U2OS-GFP cells expressing I-SceI nuclease at 0.1 uM after 56 hrs […] relative to control. The experiment is classed as functional.
The target of experiment [2] is Cyclin-dependent kinase 2/cyclin E1 (Homo sapiens, UniProt P24941). Nature of the experiment: Inhibition of human recombinant CDK2/cyclin E. Type of experiment: protein-complex assay.
Experiment [3] deals with Cyclin-dependent kinase 5/CDK5 activator 1 (Homo sapiens, UniProt Q00535). Nature of the experiment: Inhibition of human recombinant CDK5/p35. Type of experiment: protein-complex assay.
The target in experiment [4] is Cyclin-dependent kinase 7/ cyclin H (Homo sapiens, UniProt P50613). The experiment can be described thus: Inhibition of human recombinant CDK7/cyclin H/MAT1. The experiment is classed as protein-complex assay.
The next experiment concerns the target CDK9/cyclin T1 (Homo sapiens, UniProt P50750). The experiment can be described thus: Inhibition of human recombinant CDK9/cyclin T1. Type of experiment: protein-complex assay.
Experiment [5] addresses Cyclin-dependent kinase 7/ cyclin H (Homo sapiens) (UniProt P51946+P50613). The experiment can be described thus: Inhibition of human recombinant CDK7/cyclin H/MAT1 at 10 uM. The experiment is classed as protein-complex assay.
Experiment [6] addresses CDK9/cyclin T1 (Homo sapiens) (UniProt O60563+P50750). Nature of the experiment: Inhibition of human recombinant CDK9/cyclin T1 at 10 uM. The experiment is classed as protein-complex assay.
Experiment [7] deals with Casein kinase I isoform alpha (Homo sapiens) (UniProt P48729). The experiment can be described thus: Inhibition of human recombinant CK1 at 10 uM.
Experiment [8] deals with Casein kinase II (Homo sapiens) (UniProt P67870+P68400+P19784). Nature of the experiment: Inhibition of human recombinant CK2 at 10 uM. The experiment is classed as protein-complex assay.
For experiment [9], the target named is Glycogen synthase kinase-3 alpha (Homo sapiens) (UniProt P49840). The experiment can be described thus: Inhibition of human recombinant GSK3A at 10 uM.
For experiment [10], the target named is Glycogen synthase kinase-3 beta (Homo sapiens) (UniProt P49841). Nature of the experiment: Inhibition of human recombinant GSK3B at 10 uM.
Experiment [11] concerns the target Dual specificity mitogen-activated protein kinase kinase 1 (Homo sapiens) (UniProt Q02750). Nature of the experiment: Inhibition of human recombinant MEK1 at 10 uM.
For experiment [12], the target named is MAP kinase-activated protein kinase 5 (Homo sapiens) (UniProt Q8IW41). The experiment can be described thus: Inhibition of human recombinant PRAK at 10 uM.
The target in experiment [13] is Ribosomal protein S6 kinase alpha-5 (Homo sapiens) (UniProt O75582). Nature of the experiment: Inhibition of human recombinant MSK1 at 10 uM.
The target of experiment [14] is T1, Retinoblastoma-associated protein (Homo sapiens) (UniProt P06400).
T1 sequence (whole entry): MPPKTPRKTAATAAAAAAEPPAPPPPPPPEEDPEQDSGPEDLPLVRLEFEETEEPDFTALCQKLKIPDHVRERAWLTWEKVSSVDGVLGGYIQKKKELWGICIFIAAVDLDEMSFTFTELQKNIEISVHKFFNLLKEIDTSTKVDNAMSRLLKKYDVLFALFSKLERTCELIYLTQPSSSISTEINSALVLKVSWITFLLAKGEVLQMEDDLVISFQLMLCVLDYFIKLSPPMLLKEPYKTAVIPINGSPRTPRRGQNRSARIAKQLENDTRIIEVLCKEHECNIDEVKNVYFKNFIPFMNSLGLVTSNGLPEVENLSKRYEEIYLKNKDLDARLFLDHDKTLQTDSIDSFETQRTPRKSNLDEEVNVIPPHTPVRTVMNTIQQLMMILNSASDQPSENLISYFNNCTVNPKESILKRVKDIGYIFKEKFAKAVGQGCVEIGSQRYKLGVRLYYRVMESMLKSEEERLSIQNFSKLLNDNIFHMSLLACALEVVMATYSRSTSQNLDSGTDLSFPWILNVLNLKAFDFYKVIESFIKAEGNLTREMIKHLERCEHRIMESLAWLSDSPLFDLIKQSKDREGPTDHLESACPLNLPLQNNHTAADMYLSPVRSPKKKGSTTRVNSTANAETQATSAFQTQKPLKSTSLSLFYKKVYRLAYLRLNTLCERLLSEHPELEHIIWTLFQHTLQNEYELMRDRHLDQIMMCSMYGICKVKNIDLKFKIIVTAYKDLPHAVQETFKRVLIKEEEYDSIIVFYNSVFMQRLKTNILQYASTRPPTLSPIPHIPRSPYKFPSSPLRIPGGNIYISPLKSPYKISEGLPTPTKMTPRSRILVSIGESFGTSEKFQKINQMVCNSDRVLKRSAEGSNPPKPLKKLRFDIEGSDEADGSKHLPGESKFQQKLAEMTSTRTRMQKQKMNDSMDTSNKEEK
The experiment can be described thus: Inhibition of retinoblastoma protein in human HT-29 cells assessed as reduction of cyclin A level at 2.5 to 40 uM after 24 hrs by immunoblotting. The experiment is classed as cell-based. In general terms: A western blot detects proteins with antibodies after separation by electrophoresis.

Experiment [15] deals with T1, Retinoblastoma-associated protein (Homo sapiens). The experiment can be described thus: Inhibition of retinoblastoma protein in human HT-29 cells assessed as reduction of CDK4 level at 2.5 to 40 uM after 24 hrs by immunoblotting. Type of experiment: cell-based.
The subject of experiment [16] is MCF7. Nature of the experiment: Cell cycle arrest in human MCF7 cells assessed as accumulation at G2/M phase after 24 hrs using propidium iodide and BrdU staining by flow cytometry. The experiment is classed as functional, cell-based. In outline:
(§1)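 Subconfluent MCF-7 cells were treated for 24 h at a range of concentrations. They were pulse-labelled with 10 μM BrdU for 30 min at 37 °C, then trypsinized and fixed in ice-cold 70% ethanol. DNA was denatured in 2 M HCl and neutralized with borate. Cells were stained with fluorescein anti-BrdU and with propidium iodide plus RNase A, then analysed by flow cytometry at 488 nm.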

The subject of experiment [17] is RPMI-8226. The experiment can be described thus: Cell cycle arrest in human RPMI8226 cells assessed as accumulation at G2/M phase after 24 hrs using propidium iodide and BrdU staining by flow cytometry. Type of experiment: functional, cell-based. In outline: (§2)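 Asynchronously growing RPMI-8226 multiple myeloma cells were exposed for 24 h. Cells were double-stained with propidium iodide and BrdU and analysed by flow cytometry for G1, S, G2/M and BrdU-positive fractions. The subG1 population was taken as indicative of apoptosis.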
(Dividing cells build labelled thymidine or BrdU into new DNA.)

Experiment [18] deals with MCF7. Nature of the experiment: Cell cycle arrest in human MCF7 cells assessed as decrease in S phase cell population after 24 hrs using propidium iodide and BrdU staining by flow cytometry. Type of experiment: functional, cell-based. In outline:
as §1

Experiment [19] relates to RPMI-8226. Nature of the experiment: Cell cycle arrest in human RPMI8226 cells assessed as decrease in S phase cell population after 24 hrs using propidium iodide and BrdU staining by flow cytometry. The experiment is classed as functional, cell-based. In outline: as §2
Experiment [20] relates to MCF7. Nature of the experiment: Cell cycle arrest in human MCF7 cells assessed as reduction of actively replicating DNA level at 80 uM after 24 hrs using propidium iodide and BrdU staining by flow cytometry. The experiment is classed as functional, cell-based. The procedure, abridged:
as §1

Experiment [21] has as its system RPMI-8226. The experiment can be described thus: Cell cycle arrest in human RPMI8226 cells assessed as reduction of actively replicating DNA level at 80 uM after 24 hrs using propidium iodide and BrdU staining by flow cytometry. The experiment is classed as functional, cell-based. In outline: as §2
Experiment [22] deals with MCF7. The experiment can be described thus: Cell cycle arrest in human MCF7 cells assessed as accumulation at sub-G1 phase after 24 hrs using propidium iodide and BrdU staining by flow cytometry. The experiment is classed as functional, cell-based. The procedure, abridged:
as §1

For experiment [23], the system named is RPMI-8226. The experiment can be described thus: Cell cycle arrest in human RPMI8226 cells assessed as accumulation at sub-G1 phase after 24 hrs using propidium iodide and BrdU staining by flow cytometry. Type of experiment: functional, cell-based. In outline:
as §2

The target in experiment [24] is Cellular tumor antigen p53 (Homo sapiens) (UniProt P04637). The experiment can be described thus: Induction of p53-dependent transcriptional activity in human MCF7 cells assessed as increase of p21 WAF1 level at 20 uM after 24 hrs by immunofluorescence assay. The experiment is classed as cell-based.
Experiment [25] relates to U2OS. To be noted: Homo sapiens, 10 uM.

Sequence of Glycogen synthase kinase-3 alpha (Homo sapiens) (P49840 2-483 limits assumed): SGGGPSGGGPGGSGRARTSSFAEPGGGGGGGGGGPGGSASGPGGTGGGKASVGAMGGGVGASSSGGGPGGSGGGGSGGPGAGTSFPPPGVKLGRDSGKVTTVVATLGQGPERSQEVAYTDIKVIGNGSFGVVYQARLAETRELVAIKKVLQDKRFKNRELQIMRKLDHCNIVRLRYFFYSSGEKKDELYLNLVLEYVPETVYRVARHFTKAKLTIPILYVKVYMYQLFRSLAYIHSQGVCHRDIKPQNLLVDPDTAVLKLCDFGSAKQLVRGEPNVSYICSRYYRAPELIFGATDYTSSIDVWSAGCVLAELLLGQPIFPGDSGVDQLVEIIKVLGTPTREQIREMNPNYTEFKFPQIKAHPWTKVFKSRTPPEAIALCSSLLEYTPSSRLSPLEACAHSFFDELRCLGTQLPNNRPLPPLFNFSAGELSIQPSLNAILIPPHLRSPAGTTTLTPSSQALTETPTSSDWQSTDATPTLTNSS
Sequence of Cyclin-dependent kinase 7/ cyclin H (P51946 whole entry): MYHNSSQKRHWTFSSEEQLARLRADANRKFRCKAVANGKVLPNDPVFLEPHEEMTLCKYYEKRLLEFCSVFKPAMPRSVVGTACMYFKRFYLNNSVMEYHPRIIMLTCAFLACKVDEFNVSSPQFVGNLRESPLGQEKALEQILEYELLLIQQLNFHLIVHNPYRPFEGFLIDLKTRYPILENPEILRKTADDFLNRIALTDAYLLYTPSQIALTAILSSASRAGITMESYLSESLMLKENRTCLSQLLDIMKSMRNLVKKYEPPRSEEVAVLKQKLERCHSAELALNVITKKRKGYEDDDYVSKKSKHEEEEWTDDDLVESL
Sequence of Cyclin-dependent kinase 7/ cyclin H (P50613 whole entry): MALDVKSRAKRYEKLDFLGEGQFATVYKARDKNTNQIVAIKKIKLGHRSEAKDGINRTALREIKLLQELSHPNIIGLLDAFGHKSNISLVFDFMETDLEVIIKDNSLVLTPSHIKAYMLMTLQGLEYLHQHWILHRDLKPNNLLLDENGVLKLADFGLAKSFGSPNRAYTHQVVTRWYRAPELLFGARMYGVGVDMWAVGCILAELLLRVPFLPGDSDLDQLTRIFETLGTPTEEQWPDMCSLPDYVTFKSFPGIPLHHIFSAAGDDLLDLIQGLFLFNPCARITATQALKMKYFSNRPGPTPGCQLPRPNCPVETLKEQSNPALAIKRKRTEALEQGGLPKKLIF
Sequence of Cellular tumor antigen p53 (Homo sapiens) (P04637 whole entry, looked up): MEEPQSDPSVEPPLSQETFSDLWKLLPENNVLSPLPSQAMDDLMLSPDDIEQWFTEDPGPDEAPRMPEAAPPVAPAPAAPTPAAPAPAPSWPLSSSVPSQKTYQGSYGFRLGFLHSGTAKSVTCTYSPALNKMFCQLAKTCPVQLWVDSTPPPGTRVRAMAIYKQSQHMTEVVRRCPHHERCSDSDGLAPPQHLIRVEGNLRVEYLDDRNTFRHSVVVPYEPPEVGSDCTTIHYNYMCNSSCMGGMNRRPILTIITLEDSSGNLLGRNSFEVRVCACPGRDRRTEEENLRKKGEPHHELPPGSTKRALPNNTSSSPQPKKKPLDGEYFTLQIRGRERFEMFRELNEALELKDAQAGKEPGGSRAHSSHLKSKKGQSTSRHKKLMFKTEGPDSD
Sequence of Dual specificity mitogen-activated protein kinase kinase 1 (Homo sapiens) (Q02750 whole entry): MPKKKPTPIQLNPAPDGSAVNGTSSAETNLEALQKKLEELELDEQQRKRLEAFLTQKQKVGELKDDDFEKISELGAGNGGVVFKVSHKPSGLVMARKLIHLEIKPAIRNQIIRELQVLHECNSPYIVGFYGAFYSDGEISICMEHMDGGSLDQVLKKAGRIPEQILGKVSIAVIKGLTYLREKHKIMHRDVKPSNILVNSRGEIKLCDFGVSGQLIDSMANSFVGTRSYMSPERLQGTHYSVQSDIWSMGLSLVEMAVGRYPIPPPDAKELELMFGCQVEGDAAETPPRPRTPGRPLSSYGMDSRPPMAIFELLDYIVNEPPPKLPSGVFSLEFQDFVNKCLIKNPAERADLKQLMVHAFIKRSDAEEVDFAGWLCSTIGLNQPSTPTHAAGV
Sequence of MAP kinase-activated protein kinase 5 (Homo sapiens) (Q8IW41 whole entry): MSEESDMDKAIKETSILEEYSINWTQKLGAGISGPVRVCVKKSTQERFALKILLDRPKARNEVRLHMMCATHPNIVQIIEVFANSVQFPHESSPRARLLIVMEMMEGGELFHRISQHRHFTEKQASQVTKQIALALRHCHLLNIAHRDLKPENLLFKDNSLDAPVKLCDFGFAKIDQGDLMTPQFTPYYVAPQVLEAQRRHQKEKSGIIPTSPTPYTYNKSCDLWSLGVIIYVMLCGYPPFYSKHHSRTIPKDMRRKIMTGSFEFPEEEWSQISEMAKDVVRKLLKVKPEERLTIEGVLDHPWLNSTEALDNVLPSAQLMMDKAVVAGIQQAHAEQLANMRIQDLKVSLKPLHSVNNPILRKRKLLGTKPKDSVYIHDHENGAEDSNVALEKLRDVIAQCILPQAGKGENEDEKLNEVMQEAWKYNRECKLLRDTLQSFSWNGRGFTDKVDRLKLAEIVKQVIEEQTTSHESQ
Sequence of Casein kinase I isoform alpha (Homo sapiens) (P48729 2-337 limits assumed): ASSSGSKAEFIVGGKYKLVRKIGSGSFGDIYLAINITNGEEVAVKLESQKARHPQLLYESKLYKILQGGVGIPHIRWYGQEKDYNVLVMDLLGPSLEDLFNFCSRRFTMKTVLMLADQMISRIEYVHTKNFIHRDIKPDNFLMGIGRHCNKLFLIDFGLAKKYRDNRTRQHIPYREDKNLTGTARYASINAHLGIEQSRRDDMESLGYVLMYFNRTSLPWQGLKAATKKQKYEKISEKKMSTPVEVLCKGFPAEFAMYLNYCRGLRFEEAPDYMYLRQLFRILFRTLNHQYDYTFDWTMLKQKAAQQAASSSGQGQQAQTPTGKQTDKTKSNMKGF
Sequence of Ribosomal protein S6 kinase alpha-5 (Homo sapiens) (O75582 whole entry, looked up): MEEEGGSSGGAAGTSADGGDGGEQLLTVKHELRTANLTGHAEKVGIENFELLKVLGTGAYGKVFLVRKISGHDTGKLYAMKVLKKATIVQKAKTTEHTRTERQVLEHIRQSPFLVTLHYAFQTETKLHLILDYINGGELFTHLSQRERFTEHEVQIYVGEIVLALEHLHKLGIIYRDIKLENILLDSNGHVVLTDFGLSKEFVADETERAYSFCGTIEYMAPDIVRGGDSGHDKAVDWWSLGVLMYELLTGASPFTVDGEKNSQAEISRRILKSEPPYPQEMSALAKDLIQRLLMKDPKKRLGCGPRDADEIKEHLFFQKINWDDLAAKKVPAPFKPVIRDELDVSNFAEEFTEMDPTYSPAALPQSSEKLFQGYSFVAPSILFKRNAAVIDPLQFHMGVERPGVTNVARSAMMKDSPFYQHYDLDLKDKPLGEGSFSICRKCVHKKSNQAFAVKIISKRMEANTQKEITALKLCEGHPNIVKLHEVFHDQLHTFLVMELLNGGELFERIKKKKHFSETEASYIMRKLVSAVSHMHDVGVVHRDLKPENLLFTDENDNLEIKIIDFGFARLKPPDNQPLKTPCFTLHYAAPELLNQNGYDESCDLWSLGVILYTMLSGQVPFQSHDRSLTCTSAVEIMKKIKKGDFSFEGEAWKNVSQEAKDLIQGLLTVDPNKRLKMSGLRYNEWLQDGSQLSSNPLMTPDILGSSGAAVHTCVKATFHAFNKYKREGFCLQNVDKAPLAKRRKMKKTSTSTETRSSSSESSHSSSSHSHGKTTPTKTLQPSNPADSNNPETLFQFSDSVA
Sequence of Cyclin-dependent kinase 5/CDK5 activator 1 (Q00535 whole entry): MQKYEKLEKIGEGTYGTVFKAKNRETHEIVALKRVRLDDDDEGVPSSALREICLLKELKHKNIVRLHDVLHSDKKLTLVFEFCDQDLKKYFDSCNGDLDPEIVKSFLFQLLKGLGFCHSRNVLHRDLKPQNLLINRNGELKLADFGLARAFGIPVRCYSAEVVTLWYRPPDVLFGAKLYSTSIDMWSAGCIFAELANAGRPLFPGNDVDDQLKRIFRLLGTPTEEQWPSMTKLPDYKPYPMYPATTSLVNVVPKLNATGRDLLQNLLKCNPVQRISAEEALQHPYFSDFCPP
Sequence of Cyclin-dependent kinase 5/CDK5 activator 1 (Q15078 whole entry, further chain): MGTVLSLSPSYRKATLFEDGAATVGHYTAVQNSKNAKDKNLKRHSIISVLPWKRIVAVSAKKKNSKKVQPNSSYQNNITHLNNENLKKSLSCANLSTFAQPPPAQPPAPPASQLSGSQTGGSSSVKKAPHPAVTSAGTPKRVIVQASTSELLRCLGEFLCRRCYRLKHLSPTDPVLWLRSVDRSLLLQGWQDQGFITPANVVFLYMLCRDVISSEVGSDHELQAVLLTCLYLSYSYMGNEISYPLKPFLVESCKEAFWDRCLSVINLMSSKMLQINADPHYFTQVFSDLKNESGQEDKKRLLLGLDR
Sequence of Glycogen synthase kinase-3 beta (Homo sapiens) (P49841 whole entry, looked up): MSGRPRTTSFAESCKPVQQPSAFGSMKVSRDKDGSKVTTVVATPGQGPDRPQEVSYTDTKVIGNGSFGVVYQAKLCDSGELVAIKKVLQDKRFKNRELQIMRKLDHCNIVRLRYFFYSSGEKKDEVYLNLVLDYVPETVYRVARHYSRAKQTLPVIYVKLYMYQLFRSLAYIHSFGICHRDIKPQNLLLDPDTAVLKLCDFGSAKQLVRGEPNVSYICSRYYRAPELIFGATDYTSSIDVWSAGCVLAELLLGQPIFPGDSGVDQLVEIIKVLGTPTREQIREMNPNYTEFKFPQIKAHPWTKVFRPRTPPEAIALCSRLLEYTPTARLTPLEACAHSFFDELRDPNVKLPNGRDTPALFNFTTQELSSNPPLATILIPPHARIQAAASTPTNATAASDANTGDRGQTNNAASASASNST

Take `CN1CC[C@H](c2c(O)cc(O)c3c(=O)cc(-c4ccccc4Cl)oc23)[C@H](O)C1` [ALVOCIDIB]: in the experiment on U2OS [1], the inhibition – broadly, the relative decrease from the control value, in per cent – at 0.1 µM was determined as 62%.

Take `CC[C@H](CO)Nc1nc(NCc2ccccc2)c2n[nH]c(C(C)C)c2n1`: the pIC50 (in general, the IC50 on a negative log10 scale, so that one unit is a factor of ten) in experiment [2] is 7.40; in experiment [3], 6.70; in [4], 6.80; at CDK9/cyclin T1, 6.00.

As for `CC[C@H](CO)Nc1nc(NCc2ccccc2)c2ncn(C(C)C)c2n1`, the inhibition turned out to be 87% in experiment [5]; 87% in experiment [6]; 1% in experiment [7]; 10% in experiment [8]; 13% in [9]; 25% in experiment [10]. The inhibition amounted to 38% in experiment [11], 28% in [12] and 29% in [13]. In experiment [14], the inhibition result was “Active”. For the same compound, the inhibition result (in experiment [15]; in the experiment on U2OS [25]) was “inactive” throughout. Further, the result in the experiment with MCF7 [16], in the experiment on RPMI-8226 [17], in the experiment with MCF7 [18], in the experiment with RPMI-8226 [19], in the experiment with MCF7 [20] and in the experiment on RPMI-8226 [21] was Active. Besides, the outcome (in the experiment with MCF7 [22]; with RPMI-8226 [23]; in [24]) was Active.
